Test results as given in ChEMBL document CHEMBL4000211, “Discovery of novel polycyclic spiro-fused carbocyclicoxindole-based anticancer agents” (Eur J Med Chem, 2017).
The source made the active and inactive calls. The calls are words filed in the database; no cut-off is given here.

Assays:
NCI-H1299 = experiment: Antiproliferative activity against human NCI-H1299 cells after 48 hrs by MTT assay; format: functional, cell-based; conditions: NCI-H1299, 48 h
Method in brief: (§1)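 Cells seeded at 3×10³/well and grown 24 h, then exposed 48 h to six final concentrations, twofold steps down from 30. MTT (5 mg/mL) was added for 2–4 h at 37 °C. Supernatant was removed, formazan dissolved in DMSO, and OD read at 570 nm. Results are given as IC50, or as percent inhibition where IC50 exceeds the top concentration. At least three runs.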

MCF7 = experiment: Antiproliferative activity against human MCF7 cells after 48 hrs by MTT assay; format: functional, cell-based; conditions: MCF7, 48 h; method in brief: as §1
HCT-116 [1] = experiment: Induction of apoptosis in human HCT116 cells assessed as nuclear condensation at 7.5 to 12.5 uM after 24 hrs by Hoechst 33342 staining-based fluorescence microscopic method; format: functional, cell-based
Method in brief: (§2)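 HCT116 cells (1×10⁵/well) cultured 24 h, then exposed to 0, 7.5, 10 or 12.5 μM (final) for 24 h. Rinsed in PBS, fixed in 75% ethanol and checked by inverted microscopy. Then stained with Hoechst 33342 (2 μg/mL in PBS) and scored for apoptotic nuclear morphology under fluorescence microscopy.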

NCI-H1975 = experiment: Antiproliferative activity against human NCI-H1975 cells after 48 hrs by MTT assay; format: functional, cell-based; conditions: NCI-H1975, 48 h; method in brief: as §1
HCT-116 [2] = experiment: Induction of apoptosis in human HCT116 cells assessed as necrotic cells at 10 uM after 24 hrs by annexin V-FITC/propidium iodide staining-based flow cytometric method (reference value: 1.85%); format: functional
HCT-116 [3] = experiment: Induction of apoptosis in human HCT116 cells assessed as viable cells at 10 uM after 48 hrs by annexin V-FITC/propidium iodide staining-based flow cytometric method (reference value: 95.05%); format: functional; conditions: HCT-116, 48 h, read-out: Activity
Method in brief: (§3)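 HCT116 cells seeded at 1×10⁶ cells/mL in 6-well plates for 24 h, then exposed to 0, 7.5, 10 or 12.5 μM for a further 24 h or 48 h. Cells washed twice in PBS, then stained with Annexin V-FITC plus PI (100 μg/mL stock) in binding buffer (10 mM HEPES, pH 7.4, 2.5 mM CaCl₂) for 30 min at room temperature in the dark. Early and late apoptotic fractions gated by flow cytometry.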

HCT-116 [4] = experiment: Induction of apoptosis in human HCT116 cells assessed as reduction in cell volume at 7.5 to 12.5 uM after 24 hrs by Hoechst 33342 staining-based fluorescence microscopic method; format: functional; method in brief: as §2
HCT-116 [5] = experiment: Induction of apoptosis in human HCT116 cells assessed as viable cells at 7.5 uM after 24 hrs by annexin V-FITC/propidium iodide staining-based flow cytometric method (reference value: 93.48%); format: functional; conditions: HCT-116, 24 h, read-out: Activity; method in brief: as §3
HCT-116 [6] = experiment: Induction of apoptosis in human HCT116 cells assessed as early apoptotic cells at 12.5 uM after 48 hrs by annexin V-FITC/propidium iodide staining-based flow cytometric method (reference value: 1.6%); format: functional
HCT-116 [7] = experiment: Induction of apoptosis in human HCT116 cells assessed as viable cells at 12.5 uM after 24 hrs by annexin V-FITC/propidium iodide staining-based flow cytometric method (reference value: 93.48%); format: functional; conditions: HCT-116, 24 h, read-out: Activity; method in brief: as §3
HCT-116 [8] = experiment: Cell cycle arrest in human HCT116 cells assessed as accumulation at G2 phase at 7.5 uM after 48 hrs by propidium iodide staining-based flow cytometric method (reference value: 31.27%); format: functional
[9] = target: E3 ubiquitin-protein ligase Mdm2 (Homo sapiens) (UniProt Q00987); experiment: Inhibition of MDM2-mediated p53 degradation in human HCT116 cells assessed as increase in MDM2 levels at 7.5 to 12.5 uM after 24 hrs by Western blot method; format: cell-based
Method in brief: (§4)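 Treated HCT116 cells lysed on ice in RIPA buffer with 1% protease inhibitor cocktail. Lysates cleared at 13000 g for 20 min at 4 °C and protein measured by BCA. Equal protein amounts run on SDS-PAGE, transferred to PVDF and probed with primary then HRP secondary antibodies. Bands detected by enhanced chemiluminescence; 24 h treatment.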

HCT-116 [10] = experiment: Induction of apoptosis in human HCT116 cells assessed as late apoptotic cells at 10 uM after 24 hrs by annexin V-FITC/propidium iodide staining-based flow cytometric method (reference value: 2.77%); format: functional
HCT-116 [11] = experiment: Antiproliferative activity against human HCT116 cells after 48 hrs by MTT assay; format: functional, cell-based; conditions: HCT-116, 48 h; method in brief: as §1
HCT-116 [12] = experiment: Induction of apoptosis in human HCT116 cells assessed as increase in cleaved caspase-3 level after 24 hrs by Western blot method; format: functional, cell-based
Method in brief: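 Treated HCT116 were lysed on ice in RIPA buffer with 1% protease inhibitor cocktail and spun 13000 g, 20 min, 4 °C. Protein was quantified by BCA. Equal protein was run on SDS-PAGE, blotted to PVDF, probed with primary and HRP secondary antibodies, and detected by enhanced chemiluminescence.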

HCT-116 [13] = experiment: Cell cycle arrest in human HCT116 cells assessed as accumulation at S phase at 10 uM after 24 hrs by propidium iodide staining-based flow cytometric method (reference value: 36.43%); format: functional
HCT-116 [14] = experiment: Induction of apoptosis in human HCT116 cells assessed as necrotic cells at 7.5 uM after 48 hrs by annexin V-FITC/propidium iodide staining-based flow cytometric method (reference value: 2.29%); format: functional; method in brief: as §3
[15] = target: E3 ubiquitin-protein ligase Mdm2 (Homo sapiens) (UniProt Q00987); experiment: Inhibition of MDM2-mediated p53 degradation in human HCT116 cells assessed as increase in p53 levels at 7.5 to 12.5 uM after 24 hrs by Western blot method; format: cell-based; method in brief: as §4
HCT-116 [16] = experiment: Cell cycle arrest in human HCT116 cells assessed as accumulation at sub G1 phase at 12.5 uM after 48 hrs by propidium iodide staining-based flow cytometric method (reference value: 0.86%); format: functional
HCT-116 [17] = experiment: Induction of apoptosis in human HCT116 cells assessed as necrotic cells at 12.5 uM after 24 hrs by annexin V-FITC/propidium iodide staining-based flow cytometric method (reference value: 1.85%); format: functional; method in brief: as §3
HCT-116 [18] = experiment: Induction of apoptosis in human HCT116 cells assessed as viable cells at 12.5 uM after 48 hrs by annexin V-FITC/propidium iodide staining-based flow cytometric method (reference value: 95.05%); format: functional; conditions: HCT-116, 48 h, read-out: Activity; method in brief: as §3
A2780S [19] = experiment: Antiproliferative activity against human A2780S cells at 7.5 uM after 48 hrs by MTT assay relative to control; format: functional; method in brief: as §1
A2780S [20] = experiment: Antiproliferative activity against human A2780S cells at 30 uM after 48 hrs by MTT assay relative to control; format: functional; method in brief: as §1
HCT-116 [21] = experiment: Induction of apoptosis in human HCT116 cells assessed as late apoptotic cells at 7.5 uM after 48 hrs by annexin V-FITC/propidium iodide staining-based flow cytometric method (reference value: 1.06%); format: functional
HCT-116 [22] = experiment: Induction of apoptosis in human HCT116 cells assessed as early apoptotic cells at 10 uM after 48 hrs by annexin V-FITC/propidium iodide staining-based flow cytometric method (reference value: 1.6%); format: functional
HCT-116 [23] = experiment: Cell cycle arrest in human HCT116 cells assessed as accumulation at S phase at 10 uM after 48 hrs by propidium iodide staining-based flow cytometric method (reference value: 34.83%); format: functional

Sequence of E3 ubiquitin-protein ligase Mdm2 (Homo sapiens) (Q00987 whole entry, looked up): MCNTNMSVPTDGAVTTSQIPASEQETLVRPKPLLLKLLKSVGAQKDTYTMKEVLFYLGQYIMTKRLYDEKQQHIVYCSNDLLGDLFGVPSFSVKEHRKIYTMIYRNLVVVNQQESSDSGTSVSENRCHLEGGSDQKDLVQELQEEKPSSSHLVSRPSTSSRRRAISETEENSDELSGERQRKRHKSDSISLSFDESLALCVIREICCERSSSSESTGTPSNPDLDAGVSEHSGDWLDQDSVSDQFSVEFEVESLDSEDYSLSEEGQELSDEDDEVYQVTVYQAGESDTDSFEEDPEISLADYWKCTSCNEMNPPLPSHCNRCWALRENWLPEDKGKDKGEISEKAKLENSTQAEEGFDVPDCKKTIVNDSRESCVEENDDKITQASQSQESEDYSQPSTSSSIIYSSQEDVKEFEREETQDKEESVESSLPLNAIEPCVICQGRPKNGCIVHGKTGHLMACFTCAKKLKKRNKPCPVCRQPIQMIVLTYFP

Question: `C[C@@H]1Oc2ccc3ccccc3c2[C@@H]2[C@@H]1C=C(C=O)[C@@H](C)[C@]21C(=O)Nc2ccccc21` was tested. Which IC50 (NCI-H1299) did it give?
Answer: Its IC50 is over 30 µM.

Question: And the IC50 (MCF7)?
Answer: Its IC50 is 16.2 µM.

Question: What about the Activity (HCT-116 [1]) of the same compound?
Answer: The Activity was “Active”.

Question: And the IC50 (NCI-H1975)?
Answer: Its IC50 is 13.7 µM.

Question: What about the Activity (HCT-116 [2]) of the same compound?
Answer: The Activity was 2.46%.

Question: What about the viability at 10 µM (HCT-116 [3]) of the same compound?
Answer: The viability at 10 µM was 61.5%.

Question: And the Activity (HCT-116 [4])?
Answer: Its Activity is “Active”.

Question: And the viability at 7.5 µM (HCT-116 [5])?
Answer: Its viability at 7.5 µM is 89.9%.

Question: What about the Activity (HCT-116 [6]) of the same compound?
Answer: The Activity was 47.17%.

Question: And the viability at 12.5 µM (HCT-116 [7])?
Answer: Its viability at 12.5 µM is 46.6%.

Question: What about the Activity (HCT-116 [8]) of the same compound?
Answer: The Activity was 26.41%.

Question: And the inhibition [9]?
Answer: Its inhibition is “Active”.

Question: And the Activity (HCT-116 [10])?
Answer: Its Activity is 10.13%.

Question: What about the IC50 (HCT-116 [11]) of the same compound?
Answer: The IC50 was 8.6 µM.

Question: What about the Activity (HCT-116 [12]) of the same compound?
Answer: Its Activity is “Dose-dependent effect”.

Question: What about the Activity (HCT-116 [13]) of the same compound?
Answer: Its Activity is 7.13%.

Question: What about the Activity (HCT-116 [14]) of the same compound?
Answer: Its Activity is 2.02%.

Question: And the inhibition [15]?
Answer: Its inhibition is “Active”.

Question: What about the Activity (HCT-116 [16]) of the same compound?
Answer: The Activity was 64.26%.

Question: And the Activity (HCT-116 [17])?
Answer: The Activity was 2.21%.

Question: And the viability at 12.5 µM (HCT-116 [18])?
Answer: Its viability at 12.5 µM is 28.6%.

Question: What about the inhibition at 7.5 µM (A2780S [19]) of the same compound?
Answer: Its inhibition at 7.5 µM is 50 to 58.1%.

Question: And the inhibition at 30 µM (A2780S [20])?
Answer: The inhibition at 30 µM was 83.8 to 85.1%.

Question: And the Activity (HCT-116 [21])?
Answer: The Activity was 2.09%.

Question: What about the Activity (HCT-116 [22]) of the same compound?
Answer: The Activity was 27.48%.

Question: What about the Activity (HCT-116 [23]) of the same compound?
Answer: Its Activity is 18.5%.
